Values after ≈ are worked out from the molar mass of the structure shown.
Assays:
Klebsiella pneumoniae [1] = assay: Antibacterial activity against Klebsiella pneumoniae after 24 hrs by agar disk diffusion assay; format: functional
Method in brief: (§1)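 Gram-negative clinical isolates (PSG Hospital, Coimbatore) tested by agar well diffusion on nutrient agar. Compounds dissolved in DMSO at 0 (control), 25, 50, 75, 100; DMSO was the negative control and ciprofloxacin ([…]) the positive control. Incubation 37 ± 2 °C for 24 h, then inhibition zone diameter measured in mm.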

Candida albicans [2] = assay: Antifungal activity against Candida albicans at 25 ug/ml after 48 hrs by agar disk diffusion assay; format: functional; details: read-out: DIZ
Method in brief: (§2)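 Fungal isolates (PSG Hospital, Coimbatore) grown on Sabouraud dextrose agar; agar well diffusion with compounds in DMSO at 0 (control), 25, 50, 75, 100. DMSO negative control, fluconazole ([…]) positive control. Plates held 28 ± 2 °C for 48 h; zone of inhibition diameter recorded in mm.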

Candida albicans [3] = assay: Antifungal activity against Candida albicans after 48 hrs by agar disk diffusion assay; format: functional; method in brief: as §2
Aspergillus niger [4] = assay: Antifungal activity against Aspergillus niger at 25 ug/ml after 48 hrs by agar disk diffusion assay; format: functional; details: read-out: DIZ; method in brief: as §2
SK-OV-3 [5] = assay: Cytotoxicity against human SKOV3 cells up to 50 ug/ml after 48 hrs by SRB assay; format: functional, cell-based
Method in brief: (§3)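 Cells in RPMI-1640 with 10% heat-inactivated FBS, 1 mM NaHCO3, 2 mM L-glutamine, 37 °C, 5% CO2; seeded (B16F10 5 × 10⁴ cells/mL, others 1 × 10⁵ cells/mL), 24 h, then compounds in DMSO at 1.56–50 for 48 h, triplicate wells. TCA fixation, SRB staining 30 min, tris extraction, OD 520 nm; IC50 by linear regression, mean ± SD of three independent experiments; cisplatin positive control.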

Staphylococcus aureus [6] = assay: Antibacterial activity against Staphylococcus aureus after 24 hrs by agar disk diffusion assay; format: functional
Method in brief: (§4)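 Agar well diffusion on nutrient agar against Gram-positive clinical isolates (PSG Hospital, Coimbatore). Compounds in DMSO tested at 0 (control), 25, 50, 75, 100; DMSO as solvent and negative control; ciprofloxacin ([…]) as positive control. Plates incubated 37 ± 2 °C, 24 h; zone of inhibition diameter read in mm.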

Escherichia coli [7] = assay: Antibacterial activity against Escherichia coli at 25 ug/ml after 24 hrs by agar disk diffusion assay; format: functional; details: read-out: DIZ; method in brief: as §1
Klebsiella pneumoniae [8] = assay: Antibacterial activity against Klebsiella pneumoniae at 25 ug/ml after 24 hrs by agar disk diffusion assay; format: functional; details: read-out: DIZ; method in brief: as §1
HCT-15 [9] = assay: Cytotoxicity against human HCT15 cells after 48 hrs by SRB assay; format: functional, cell-based; details: HCT-15, 48 h; method in brief: as §3
Enterococcus faecalis [10] = assay: Antibacterial activity against Enterococcus faecalis after 24 hrs by agar disk diffusion assay; format: functional; method in brief: as §4
A549 [11] = assay: Cytotoxicity against human A549 cells after 48 hrs by SRB assay; format: functional, cell-based; details: A549, 48 h; method in brief: as §3
Enterococcus faecalis [12] = assay: Antibacterial activity against Enterococcus faecalis at 25 ug/ml after 24 hrs by agar disk diffusion assay; format: functional; details: read-out: DIZ; method in brief: as §4
Aspergillus niger [13] = assay: Antifungal activity against Aspergillus niger after 48 hrs by agar disk diffusion assay; format: functional; method in brief: as §2
[14] = system: Radical scavenging activity; assay: Antioxidant activity assessed as DPPH radical scavenging activity after 30 mins by micro plate reader; format: functional
Method in brief: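 DPPH assay: various compound concentrations brought to volume with ethanol, mixed with 0.1 mM ethanolic DPPH alongside vitamin C standard; shaken 30 min at 24 °C, absorbance read at 517 nm; concentration giving 50% decrease determined.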

B16-F10 [15] = assay: Ratio of cisplatin IC50 to compound IC50 for mouse B16F10; format: functional
Escherichia coli [16] = assay: Antibacterial activity against Escherichia coli after 24 hrs by agar disk diffusion assay; format: functional; method in brief: as §1
Staphylococcus aureus [17] = assay: Antibacterial activity against Staphylococcus aureus at 25 ug/ml after 24 hrs by agar disk diffusion assay; format: functional; details: read-out: DIZ; method in brief: as §4
[18] = Cytotoxicity against human SK-MEL-12 cells up to 50 ug/ml after 48 hrs by SRB assay; format: functional, cell-based; method in brief: as §3
B16-F10 [19] = assay: Cytotoxicity against mouse B16F10 cells after 48 hrs by SRB assay; format: functional, cell-based; details: B16-F10, 48 h; method in brief: as §3
HCT-15 [20] = assay: Cytotoxicity against human HCT15 cells up to 50 ug/ml after 48 hrs by SRB assay; format: functional, cell-based; method in brief: as §3
SK-OV-3 [21] = assay: Cytotoxicity against human SKOV3 cells after 48 hrs by SRB assay; format: functional, cell-based; details: SK-OV-3, 48 h; method in brief: as §3
[22] = Cytotoxicity against human SK-MEL-12 cells after 48 hrs by SRB assay; format: functional, cell-based; method in brief: as §3
A549 [23] = assay: Cytotoxicity against human A549 cells up to 50 ug/ml after 48 hrs by SRB assay; format: functional, cell-based; method in brief: as §3
B16-F10 [24] = assay: Cytotoxicity against mouse B16F10 cells up to 50 ug/ml after 48 hrs by SRB assay; format: functional, cell-based; method in brief: as §3
Homo sapiens = species: Homo sapiens; assay: Ratio of cisplatin IC50 to compound IC50 for human SK-MEL-12; format: functional
HCT-15 [25] = assay: Ratio of cisplatin IC50 to compound IC50 for human HCT15 cells; format: functional
A549 [26] = assay: Ratio of cisplatin IC50 to compound IC50 for human A549 cells; format: functional
Escherichia coli [27] = assay: Antibacterial activity against Escherichia coli at 50 ug/ml after 24 hrs by agar disk diffusion assay; format: functional; details: read-out: DIZ; method in brief: as §1
Aspergillus niger [28] = assay: Antifungal activity against Aspergillus niger at 50 ug/ml after 48 hrs by agar disk diffusion assay; format: functional; details: read-out: DIZ; method in brief: as §2
Staphylococcus aureus [29] = assay: Antibacterial activity against Staphylococcus aureus at 50 ug/ml after 24 hrs by agar disk diffusion assay; format: functional; details: read-out: DIZ; method in brief: as §4
Klebsiella pneumoniae [30] = assay: Antibacterial activity against Klebsiella pneumoniae at 50 ug/ml after 24 hrs by agar disk diffusion assay; format: functional; details: read-out: DIZ; method in brief: as §1
Candida albicans [31] = assay: Antifungal activity against Candida albicans at 50 ug/ml after 48 hrs by agar disk diffusion assay; format: functional; details: read-out: DIZ; method in brief: as §2
Enterococcus faecalis [32] = assay: Antibacterial activity against Enterococcus faecalis at 50 ug/ml after 24 hrs by agar disk diffusion assay; format: functional; details: read-out: DIZ; method in brief: as §4

Structure (SMILES) | MIC (Klebsiella pneumoniae [1]) | zone of inhibition at 25 µg/mL (Candida albicans [2]) | MIC (Candida albicans [3]) | zone of inhibition at 25 µg/mL (Aspergillus niger [4]) | IC50 (SK-OV-3 [5]) | MIC (Staphylococcus aureus [6]) | zone of inhibition at 25 µg/mL (Escherichia coli [7]) | zone of inhibition at 25 µg/mL (Klebsiella pneumoniae [8]) | IC50 (HCT-15 [9]) | MIC (Enterococcus faecalis [10]) | IC50 (A549 [11]) | zone of inhibition at 25 µg/mL (Enterococcus faecalis [12]) | MIC (Aspergillus niger [13]) | IC50 [14] | MIC (Escherichia coli [16]) | zone of inhibition at 25 µg/mL (Staphylococcus aureus [17]) | IC50 [18] | IC50 (B16-F10 [19]) | IC50 (HCT-15 [20]) | IC50 (SK-OV-3 [21]) | further results
Cc1ccc2[nH]c3c(c2c1)CCc1c-3nc(N)c(C#N)c1-c1ccc(Br)cc1 | 25 µg/mL (≈ 58.2 µM) | 7 mm | > 100 µg/mL | 6 mm | Not Active | 25 µg/mL (≈ 58.2 µM) | 22 mm | 25 mm | 11 µg/mL (≈ 25.7 µM) | 25 µg/mL (≈ 58.2 µM) | 35 µg/mL (≈ 81.5 µM) | 23 mm | > 100 µg/mL | 140.21 µg/mL (≈ 327 µM) | 25 µg/mL (≈ 58.2 µM) | 24 mm | Not Active | 2.84 µg/mL (≈ 6.62 µM) | – | – | Ratio IC50 (B16-F10 [15]): 2
CCOC(=O)c1c(N)nc2c(c1-c1cc3ccccc3nc1Cl)CCc1c-2[nH]c2ccc(C)cc12 | 25 µg/mL (≈ 51.8 µM) | 11 mm | > 100 µg/mL | 7 mm | – | 25 µg/mL (≈ 51.8 µM) | 23 mm | 26 mm | – | 25 µg/mL (≈ 51.8 µM) | 17.6 µg/mL (≈ 36.5 µM) | 24 mm | > 100 µg/mL | 330.25 µg/mL (≈ 684 µM) | 25 µg/mL (≈ 51.8 µM) | 25 mm | – | 20.5 µg/mL (≈ 42.4 µM) | Not Active | 18.6 µg/mL (≈ 38.5 µM) | IC50 [22]: 27.7 µg/mL (≈ 57.3 µM)
CCOC(=O)c1c(N)nc2c(c1-c1ccc(Br)cc1)CCc1c-2[nH]c2ccc(C)cc12 | 25 µg/mL (≈ 52.5 µM) | 7 mm | > 100 µg/mL | 5 mm | Not Active | 25 µg/mL (≈ 52.5 µM) | 21 mm | 25 mm | – | 25 µg/mL (≈ 52.5 µM) | – | 22 mm | > 100 µg/mL | 214.77 µg/mL (≈ 451 µM) | 25 µg/mL (≈ 52.5 µM) | 23 mm | Not Active | – | Not Active | – | IC50 (A549 [23]): Not Active; IC50 (B16-F10 [24]): Not Active
Cc1ccc2[nH]c3c(c2c1)CCc1c-3nc(N)c(C#N)c1-c1cc2ccccc2nc1Cl | 25 µg/mL (≈ 57.4 µM) | 10 mm | > 100 µg/mL | 6 mm | – | 25 µg/mL (≈ 57.4 µM) | 23 mm | 25 mm | 4.43 µg/mL (≈ 10.2 µM) | 25 µg/mL (≈ 57.4 µM) | 3.72 µg/mL (≈ 8.53 µM) | 24 mm | > 100 µg/mL | 163.07 µg/mL (≈ 374 µM) | 25 µg/mL (≈ 57.4 µM) | 25 mm | – | 5.89 µg/mL (≈ 13.5 µM) | – | 21.9 µg/mL (≈ 50.3 µM) | Ratio IC50 (Homo sapiens): 2.32; Ratio IC50 (HCT-15 [25]): 1.79; IC50 [22]: 4.48 µg/mL (≈ 10.3 µM); Ratio IC50 (A549 [26]): 1.51
CCOC(=O)c1c(N)nc2c(c1-c1ccc(N(C)C)cc1)CCc1c-2[nH]c2ccc(C)cc12 | 50 µg/mL (≈ 113 µM) | – | > 100 µg/mL | – | Not Active | 50 µg/mL (≈ 113 µM) | – | – | – | 50 µg/mL (≈ 113 µM) | – | – | > 100 µg/mL | – | 50 µg/mL (≈ 113 µM) | – | Not Active | – | Not Active | – | IC50 (A549 [23]): Not Active; zone of inhibition at 50 µg/mL (Escherichia coli [27]): 19 mm; zone of inhibition at 50 µg/mL (Aspergillus niger [28]): 7 mm; zone of inhibition at 50 µg/mL (Staphylococcus aureus [29]): 21 mm; zone of inhibition at 50 µg/mL (Klebsiella pneumoniae [30]): 22 mm; IC50 (B16-F10 [24]): Not Active; zone of inhibition at 50 µg/mL (Candida albicans [31]): 5 mm; zone of inhibition at 50 µg/mL (Enterococcus faecalis [32]): 18 mm
